Tests used:
Rattus norvegicus [1] = test: Compound was evaluated for the hypolipidemic activity at 20 mg/kg per day orally for 14 days on phospholipids content in rat HDL; type: functional; details: route oral
Procedure, shortened: (§1)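 Male Sprague–Dawley rats (~300 g) were dosed orally each day. Blood was drawn from the abdominal vein. Lipoprotein fractions (chylomicron, VLDL, LDL, HDL) were separated by the Hatch–Lees and Havel methods. Each fraction was assayed for cholesterol, triglyceride (enzymatic kit), neutral lipids, phospholipids and Lowry protein. Values are % of 1% CMC vehicle control, N = 6.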

[2] = target: T1, 3-hydroxy-3-methylglutaryl-coenzyme A reductase (Mus musculus) (UniProt Q01237); test: In Vivo effect for the hypolipidemic activity on HMG-CoA reductase in CF1 mice after 16 days of oral administration at a dose of 20 mg/kg; type: organism-based; set-up: dose 20 mg/kg
T1 sequence (whole entry): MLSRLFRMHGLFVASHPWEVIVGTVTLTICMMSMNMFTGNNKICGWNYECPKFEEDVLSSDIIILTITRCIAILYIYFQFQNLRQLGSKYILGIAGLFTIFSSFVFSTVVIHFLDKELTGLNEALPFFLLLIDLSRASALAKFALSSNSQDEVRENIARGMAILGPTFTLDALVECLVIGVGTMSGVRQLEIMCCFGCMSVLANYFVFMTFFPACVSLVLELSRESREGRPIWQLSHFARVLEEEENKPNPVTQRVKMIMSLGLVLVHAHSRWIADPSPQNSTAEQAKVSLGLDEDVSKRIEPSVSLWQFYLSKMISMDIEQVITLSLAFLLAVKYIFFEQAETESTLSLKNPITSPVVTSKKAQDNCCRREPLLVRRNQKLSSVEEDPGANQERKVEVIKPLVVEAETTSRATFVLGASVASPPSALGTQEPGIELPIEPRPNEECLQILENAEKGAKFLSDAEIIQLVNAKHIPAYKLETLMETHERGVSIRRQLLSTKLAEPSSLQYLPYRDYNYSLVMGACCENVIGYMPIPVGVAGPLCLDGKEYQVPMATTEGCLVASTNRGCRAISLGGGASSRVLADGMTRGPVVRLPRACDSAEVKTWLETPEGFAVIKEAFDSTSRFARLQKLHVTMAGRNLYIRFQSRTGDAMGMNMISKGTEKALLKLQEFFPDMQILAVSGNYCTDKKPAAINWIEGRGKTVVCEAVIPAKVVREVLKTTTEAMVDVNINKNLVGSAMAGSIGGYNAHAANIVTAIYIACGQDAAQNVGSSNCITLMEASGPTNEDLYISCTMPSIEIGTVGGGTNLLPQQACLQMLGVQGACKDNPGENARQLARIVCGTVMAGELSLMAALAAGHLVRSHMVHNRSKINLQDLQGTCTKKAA
Procedure, shortened: (§2)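 CF1 male mice are dosed orally at 10–60 mg/kg per day for 16 days, with 1% CMC as the control vehicle. Liver is homogenized at 10% in 0.25 M sucrose + 0.001 M EDTA, pH 7.2. Enzymes are assayed by literature methods, with Lowry protein. Activity is given as % of control (X ± SD, N = 6), with p from Student's t test.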

Mus musculus [3] = test: In Vivo effect for the hypolipidemic activity on phosphatidate phosphohydrolase in CF1 mice after 16 days administered orally at a dose of 20 mg/kg; type: organism-based; set-up: dose 20 mg/kg; procedure, shortened: as §2
Rattus norvegicus [4] = test: Compound was evaluated for the hypolipidemic activity in Sprague-Dawley rats at a dose of 20 mg/kg orally for Serum triglyceride at 9th day; type: functional; details: route oral
Procedure, shortened: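 Sprague–Dawley male rats (~350 g) received 20 mg/kg per day orally, with 1% CMC as the vehicle control; N = 6. Tail-vein blood was taken between 8:00 and 9:30 a.m. on days 9 and 16 and spun for 3 min to obtain serum. Cholesterol was measured by a modified Liebermann–Burchard reaction and triglyceride by kit. Values are % control ± SD; significance by Student's t test.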

Rattus norvegicus [5] = test: Compound was evaluated for the hypolipidemic activity at 20 mg/kg per day orally for 14 days on phospholipids content in rat LDL; type: functional; details: route oral; procedure, shortened: as §1
Mus musculus [6] = test: Hypolipidemic activity in CF1 male mice at a dose of 20 mg/kg per day, serum triglyceride measured on the 16th day; type: functional
Procedure, shortened: (§3)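 CF1 male mice (~30 g) were given 20 mg/kg per day ip at 11:00 a.m.; N = 6 per group. Tail-vein serum was collected in nonheparinized microcapillaries. Cholesterol was measured on days 9 and 16 by modified Liebermann–Burchard on duplicate 25 µL samples. Triglyceride was measured on day 16 in a separate group, duplicate 50 µL. Values are % control ± SD; Student's t test.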

Rattus norvegicus [7] = test: Compound was evaluated for the hypolipidemic activity at 20 mg/kg per day orally for 14 days on lipid content in rat liver; type: functional; details: route oral
Procedure, shortened: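 Male Sprague–Dawley rats were dosed orally for 14 days. Liver, small intestine and a 24-h fecal collection were lipid-extracted. Extracts were assayed for cholesterol (modified Liebermann–Burchard), triglyceride (enzymatic kit), neutral lipids, phospholipids and protein. Values are % of 1% CMC vehicle control, mean ± SD, N = 6.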

Mus musculus [8] = species: Mus musculus; test: In Vitro evaluation for the CF1 liver enzyme activity on Mitochondrial citrate exchange at concentration 200 uM; type: functional
Procedure, shortened: (§4)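 Mouse liver enzymes assayed in vitro on 10% homogenates of CF1 male mouse liver, with test drug added at 50–200 μM. Each enzyme follows a published procedure. Protein is measured by Lowry. Activity is given as % of untreated control (X ± SD, N = 6).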

Mus musculus [9] = test: Hypolipidemic activity in CF1 male mice at a dose of 20 mg/kg per day, serum cholesterol measured on the 16th day; type: functional; procedure, shortened: as §3
Rattus norvegicus [10] = test: Compound was evaluated for the hypolipidemic activity at 20 mg/kg per day orally for 14 days on phospholipids content in rat lipoprotein chylomicron; type: functional; details: route oral; procedure, shortened: as §1
Mus musculus [11] = species: Mus musculus; test: In Vitro evaluation for the CF1 liver enzyme activity on Hepatic lipoprotein lipase at concentration 200 uM; type: functional; procedure, shortened: as §4
Mus musculus [12] = test: In Vivo effect for the hypolipidemic activity on Acetyl-coenzyme A synthetase in CF1 mice after 16 days of oral administration at a dose of 10 mg/kg; type: functional; procedure, shortened: as §2
Rattus norvegicus [13] = test: Compound was evaluated for the hypolipidemic activity at 20 mg/kg per day orally for 14 days on protein content in rat VLDL; type: functional; details: route oral; procedure, shortened: as §1
[14] = target: T1, 3-hydroxy-3-methylglutaryl-coenzyme A reductase (Mus musculus); test: In Vivo effect for the hypolipidemic activity on HMG-CoA reductase in CF1 mice after 16 days of oral administration at a dose of 60 mg/kg; type: organism-based; set-up: dose 60 mg/kg; procedure, shortened: as §2
Mus musculus [15] = test: In Vivo effect for the hypolipidemic activity on Acetyl-CoA carboxylase in CF1 mice after 16 days administered orally at a dose of 40 mg/kg; type: functional; details: route oral; procedure, shortened: as §2

COc1ccc(C2C(=O)c3ccccc3C2=O)cc1 [ANISINDIONE]
Control (Rattus norvegicus [1]): 87%
Control [2]: 114%
Control (Mus musculus [3]): 35%
Control (Rattus norvegicus [4]): 73%
Control (Rattus norvegicus [5]): 204%
Serum triglyceride, % of control (Mus musculus [6]): 42%
Control (Rattus norvegicus [7]): 98%
Control (Mus musculus [8]): 36%
Serum cholesterol, % of control (Mus musculus [9]): 59%
Control (Rattus norvegicus [10]): 135%
Control (Mus musculus [11]): 93%
Control (Mus musculus [12]): 83%
Control (Rattus norvegicus [13]): 106%
Control [14]: 126%
Control (Mus musculus [15]): 98%

From ChEMBL document CHEMBL1123129, “Hypolipidemic activity of indan-1,3-dione derivatives in rodents” (J Med Chem, 1985)
